Data set [1] deals with Staphylococcus aureus subsp. aureus USA300. Kind of data set: Inhibition of DltB tn::1050 mutant in Staphylococcus aureus USA300 JE2 at 1 ug/ml after 16 to 18 hrs.
Data set [2] can be described thus: Cytotoxicity against African green monkey Vero cells assessed cell viability at 2.5 uM relative to control. The data set is classed as toxicity, cell-based. The conditions noted are these: chlorocebus sabaeus, read-out: Activity.
Data set [3] is described as follows: Cytotoxicity against African green monkey Vero cells assessed cell viability at 5 uM relative to control. It counts as toxicity, cell-based. The conditions noted are these: chlorocebus sabaeus, read-out: Activity.
The nature of data set [4]: Cytotoxicity against African green monkey Vero cells assessed cell viability at 1.3 uM relative to control. Conditions: chlorocebus sabaeus, read-out: Activity. It counts as toxicity, cell-based.
The subject of data set [5] is Staphylococcus aureus subsp. aureus str. Newman. Put plainly: Inhibition of DltB in Taro-deficient Staphylococcus aureus Newman at 1 ug/ml after 16 to 18 hrs. Put shortly:
(§1)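 S. aureus overnight cultures (Newman WT, Newman ΔtarO, SEJ1 ΔltaS, RN4220 ΔypfP) diluted 1:100 in TSB and grown to OD600 ~1. Cultures were normalized to OD600 1 and diluted 1:1000. A DMSO compound dilution series was added to give final 0–32 µg/mL. Plates were incubated at 30°C for 16–18 h, then growth was read as OD600.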

For data set [6] the test system is unchanged. Kind of data set: Inhibition of DltB in Staphylococcus aureus Newman assessed as suppression of 14C-D-Ala incorporation into LTA up to 16 ug/ml preincubated for 30 mins followed by 14C-D-Ala addition after 30 mins by PAGE autoradiography. Put shortly:
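S. aureus Newman overnight culture diluted 1:100 and grown in TSB at 30°C to OD600 0.6. Cells were resuspended in 0.25X TSB pH 6.0 with 200 µg/mL D-cycloserine and compound at 0–16 µg/mL (eight levels), then held 30 min at 30°C, 300 rpm. Cells were then resuspended in the same buffer with compound plus 14C-D-Ala for a further 30 min. Lysates were boiled in SDS buffer and run on 4–20% Tris-glycine PAGE, then autoradiographed for labelled LTA.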

Data set [7] concerns Staphylococcus aureus. Kind of data set: Inhibition of DltB in ltaS-deficient Staphylococcus aureus SEJ1 at 1 ug/ml after 16 to 18 hrs. An outline of the steps:
as §1

Data set [8] is described as follows: Cytotoxicity against African green monkey Vero cells assessed cell viability at 10 uM relative to control. It counts as toxicity, cell-based. The conditions noted are these: chlorocebus sabaeus, read-out: Activity.
Data set [9] relates to T1, Teichoic acid D-alanyltransferase (Staphylococcus aureus), Q53662 [S175T].
T1 sequence (whole entry): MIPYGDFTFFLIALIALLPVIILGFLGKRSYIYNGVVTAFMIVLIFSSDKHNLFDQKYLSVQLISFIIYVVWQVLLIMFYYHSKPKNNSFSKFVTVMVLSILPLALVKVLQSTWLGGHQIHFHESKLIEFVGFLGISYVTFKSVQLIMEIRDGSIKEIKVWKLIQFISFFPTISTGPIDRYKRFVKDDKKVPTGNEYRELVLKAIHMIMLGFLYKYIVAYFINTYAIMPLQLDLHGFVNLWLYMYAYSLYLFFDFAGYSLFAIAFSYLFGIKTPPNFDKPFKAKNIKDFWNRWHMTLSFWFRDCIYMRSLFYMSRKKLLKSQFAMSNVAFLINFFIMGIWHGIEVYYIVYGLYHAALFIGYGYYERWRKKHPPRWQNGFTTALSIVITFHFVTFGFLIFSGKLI
Put plainly: Inhibition of DltB S175T mutant in Staphylococcus aureus Newman up to 32 ug/ml after 16 to 18 hrs by spectrophotometric analysis. The conditions noted are these: Staphylococcus aureus subsp. aureus str. Newman.

The test system of data set [10] is T2, Teichoic acid D-alanyltransferase (Staphylococcus aureus), Q53662 [A355E].
T2 sequence (whole entry): T1 sequence (whole entry) with T175S, A355E
Kind of data set: Inhibition of DltB A355E mutant in Staphylococcus aureus Newman up to 32 ug/ml after 16 to 18 hrs by spectrophotometric analysis. The conditions noted are these: Staphylococcus aureus subsp. aureus str. Newman. An outline of the steps:
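Broth-dilution MIC. Overnight cultures of the parent and the resistant mutants (selected in the […] background) were diluted 1:100 and grown in TSB at 30°C to OD600 ~1. They were then normalized to OD600 1 and diluted 1:1000. Compound series were made in DMSO, with 3 µL added to 147 µL of culture for a final 0–32 µg/mL. Plates were held 16–18 h at 30°C and OD600 was read.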

The subject of data set [11] is Staphylococcus aureus subsp. aureus RN4220. Kind of data set: Inhibition of DltB in ypfP-deficient Staphylococcus aureus RN4220 at 1 ug/ml after 16 to 18 hrs. An outline of the steps:
as §1

In data set [12] the test system is Staphylococcus aureus. Put plainly: Antibacterial activity against wild type Staphylococcus aureus Newman at 5 ug/ml after 16 to 18 hrs. It counts as functional. Put shortly:
as §1

Data set [13] deals with Staphylococcus aureus subsp. aureus RN4220. Put plainly: Inhibition of DltB in ypfP-deficient Staphylococcus aureus RN4220 at 5 ug/ml after 16 to 18 hrs. An outline of the steps:
as §1

Data set [14] has as its system Staphylococcus aureus subsp. aureus USA300. Kind of data set: Inhibition of DltB tn::1050 mutant in Staphylococcus aureus USA300 JE2 at 5 ug/ml after 16 to 18 hrs.
Data set [15] concerns Staphylococcus aureus. Put plainly: Inhibition of DltB in ltaS-deficient Staphylococcus aureus SEJ1 at 5 ug/ml after 16 to 18 hrs. Put shortly: as §1
In data set [16] the test system is Staphylococcus aureus subsp. aureus str. Newman. Kind of data set: Inhibition of DltB in Taro deficient Staphylococcus aureus Newman at 5 ug/ml after 16 to 18 hrs. An outline of the steps:
as §1

Substitutions are numbered along the chain they refer to. Converted amounts (≈) assume the structure as drawn. The source made the active and inactive calls. No cut-off for these calls is given here.

As for `COc1ccc(-c2csc(NC(=O)/C=C/c3cccs3)n2)c(OC)c1`, the inhibition entry (in data set [1]; in data set [5]; in [6]; in the data set with Staphylococcus aureus [7]; in data set [11]) was “Active” throughout. Besides, in [2], the viability at 2.5 µM was 106%. Moreover, in [3], the viability at 5 µM amounted to 106%. Besides, the viability at 1.3 µM in data set [4] came out at 106%. In addition, in data set [8], the viability at 10 µM was found to be 106%. Further, the MIC in data set [9] was 0.5 µg/mL (≈ 1.34 µM); in data set [10] it was greater than 32 µg/mL.
Take `COc1cc(NS(C)(=O)=O)ccc1Nc1c2ccccc2nc2ccccc12`: in the data set with Staphylococcus aureus [12], the result was Active. In addition, the inhibition entry (in [13]; in data set [14]; in the data set on Staphylococcus aureus [15]; in [16]) was “Active” throughout. Also, the MIC in [9] was greater than 32 µg/mL; in data set [10], 2 µg/mL (≈ 5.08 µM).

(Values after ChEMBL document CHEMBL3867455, “Accelerating the discovery of antibacterial compounds using pathway-directed whole cell screening” (Bioorg Med Chem, 2016).)
